# Test results: PubChem BioAssay
# Active and inactive are the calls of the source.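 How the source made its calls, unless noted: active means viability at or under a set limit in both replicates, limit being median viability minus 3 SD (cut at about 48% in these data, passing the limit was not always enough); inconclusive means at or under the limit in just one replicate; inactive means at or above the limit in both replicates.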 Square brackets hold non-standard residues; d marks the D form. Peptide text beside a SMILES is read from it. * marks the point of attachment. ξ: configuration not given here. Piv = CC(C)(C)C(=O)*; ξNva = CCCC(N)C(=O)O
# Columns and labels:
# [1] = reducers of endogenous Her2 protein level, primary screen, SKBR3 breast tumor cells, AlphaScreen, ATP viability (AID 461;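 active means Her2 level under about 52% in both replicate screens, with viability over 70% of control, limit read from the data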;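 on Her2 level: lower value means less Her2 protein in the cells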;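 on viability: percent of carrier control wells set as 100% viability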); conditions: 18-24 h, measured here: SKBR3 viability, ATP luminescence, at 10 µM
# [2] = target: Receptor tyrosine-protein kinase erbB-2 (Homo sapiens) (UniProt P04626); test: as above; conditions: 18-24 h, at 10 µM, stronger effect = lower value
# [3] = SK-BR-3 cell growth inhibitors, pilot screen, 24 h, human (AID 572;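 active means viability at or below 10% of carrier control in both of two separate runs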;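 further: compound exposure lasted between 18 and 24 h rather than exactly 24 h; 100% = carrier-treated control wells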); conditions: SK-BR-3 viability, CellTiter-Glo luminescence, at 10 µM, stronger effect = lower value
# [4] = HUVEC growth inhibition – cell-based, human, primary screen (AID 575;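 active means viability at or below 30% in both replicate assays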;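 further: 100% = median of untreated cell wells with 0.1% DMSO on each plate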); conditions: HUVEC proliferation, CellTiter-Glo luminescence, 72 h; at 10 µM; stronger effect = lower value
# How it was run: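 Test system: primary human umbilical vein endothelial cells; medium: endothelial basal medium with 2% FBS plus growth supplements; dosing: 10 µM compound only; times: 72 h treatment at 37 °C; signal: CTG luminescence; read-out: % viability relative to median vehicle-well signal on each plate; control set: vehicle and MePR control wells; plate: 384-well, collagen-coated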
# [5] = growth inhibitors of H69AR lung tumor, primary screen, human, duplicate replicates (AID 580); conditions: H69AR lung tumor cells viability, ATP luminescence, 72 h; at 10 µM; stronger effect = lower value;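 further: 100% = mean luminescence of untreated wells and 0% = no signal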
# [6] = reversal of MRP1-mediated doxorubicin resistance, pilot screen, H69AR cells, doxorubicin co-treatment (AID 601;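 active means viability loss from added drug above about 55%, and viability with drug at most 40%, in both replicates, limit read from the data, passing the limit was not always enough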); conditions: CellTiter-Glo, 72 h, at 10 µM; for differential viability (reversal): stronger effect = higher value
# [7] = 384-well plate pilot, post-Golgi transport modulator project, inhibition of yeast transport mutant growth (AID 636; in the data active means inhibition above about 31%); conditions: absorbance 615 nm, about 18 h, stronger effect = higher value
# [8] = growth suppression of yeast trafficking mutant, preliminary HTS, modulators of trafficking downstream of Golgi apparatus project, 1536-format plate, OD 615 nm (AID 637; in the data active means inhibition above about 30%); conditions: yeast transport mutant growth, absorbance 615 nm, 18 h; stronger effect = higher value
# [9] = H69AR cells + 2 uM doxorubicin, measured here: viability with 2 uM doxorubicin, stronger effect = lower value
# [10] = H69AR cells, compound alone cytotoxicity
# Receptor tyrosine-protein kinase erbB-2 (Homo sapiens), sequence (P04626 whole entry, looked up): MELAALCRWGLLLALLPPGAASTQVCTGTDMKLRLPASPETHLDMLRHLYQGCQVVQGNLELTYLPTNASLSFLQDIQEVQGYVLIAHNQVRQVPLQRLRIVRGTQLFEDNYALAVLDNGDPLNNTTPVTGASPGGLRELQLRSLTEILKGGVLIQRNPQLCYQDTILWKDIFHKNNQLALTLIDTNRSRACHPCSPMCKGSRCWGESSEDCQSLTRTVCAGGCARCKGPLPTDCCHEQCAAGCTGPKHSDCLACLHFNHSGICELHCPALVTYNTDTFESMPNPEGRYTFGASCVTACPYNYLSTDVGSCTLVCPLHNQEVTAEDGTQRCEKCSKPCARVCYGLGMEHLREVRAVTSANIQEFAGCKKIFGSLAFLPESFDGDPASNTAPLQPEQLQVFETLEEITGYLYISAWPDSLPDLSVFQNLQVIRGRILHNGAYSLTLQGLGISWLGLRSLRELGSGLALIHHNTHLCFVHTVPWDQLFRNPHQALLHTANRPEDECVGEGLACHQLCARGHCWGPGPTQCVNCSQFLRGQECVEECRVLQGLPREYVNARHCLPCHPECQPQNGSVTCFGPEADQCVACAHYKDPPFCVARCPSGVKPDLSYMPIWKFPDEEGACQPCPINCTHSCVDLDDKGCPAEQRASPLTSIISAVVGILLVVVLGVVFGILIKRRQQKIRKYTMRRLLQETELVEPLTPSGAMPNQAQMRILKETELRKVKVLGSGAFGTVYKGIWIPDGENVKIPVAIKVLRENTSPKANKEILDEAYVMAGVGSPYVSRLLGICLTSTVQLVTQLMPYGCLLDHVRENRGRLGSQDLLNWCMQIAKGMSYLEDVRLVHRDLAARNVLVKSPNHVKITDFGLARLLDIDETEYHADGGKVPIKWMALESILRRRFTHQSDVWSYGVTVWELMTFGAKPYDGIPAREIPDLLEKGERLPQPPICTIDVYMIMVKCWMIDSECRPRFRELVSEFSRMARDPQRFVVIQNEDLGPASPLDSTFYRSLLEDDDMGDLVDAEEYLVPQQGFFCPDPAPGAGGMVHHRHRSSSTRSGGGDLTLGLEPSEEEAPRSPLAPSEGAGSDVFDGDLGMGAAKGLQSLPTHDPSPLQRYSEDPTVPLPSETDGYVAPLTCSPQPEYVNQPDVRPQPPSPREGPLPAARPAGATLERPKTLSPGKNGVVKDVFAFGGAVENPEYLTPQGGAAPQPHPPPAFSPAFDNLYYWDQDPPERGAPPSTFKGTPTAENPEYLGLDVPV
Structure (SMILES),viability [1] [%],Her2 level [2],viability [3],viability [4],viability [5],differential viability (reversal) ([6]; H69AR cells + 2 uM doxorubicin),"viability [6, 9] [%]","viability [6, 10] [%]",inhibition [7],inhibition [8]
COC(=O)Nc1ccc(S(=O)(=O)N2CCN(c3ccc(F)cc3)CC2)cc1,96.5,106% (inactive),96.5% (inactive),86.9% (inactive),97.1% (inactive),3.18% (inactive),94,97.1,-4.61% (inactive),9.84% (inactive)
O=C(CSc1ncnc2c1oc1ccccc12)NCc1ccco1,140,60% (inactive),140% (inactive),83.7% (inactive),76.4% (inactive),-5.7% (inactive),82.1,76.4,-6.27% (inactive),2.62% (inactive)
CC(C)CCNc1cc(=O)n(C)c(=O)n1C,83.5,120% (inactive),83.5% (inactive),91% (inactive),88.2% (inactive),-0.405% (inactive),88.6,88.2,-1.3% (inactive),20.3% (inactive)
Cc1ccccc1S(=O)(=O)Cc1ccc(C(=O)NCc2cccnc2)o1,93,83.5% (inactive),93% (inactive),97.8% (inactive),94.2% (inactive),6.61% (inactive),87.6,94.2,-1.84% (inactive),-2.91% (inactive)
Cc1ccc(-c2cn3nc(C)c(C)nc3n2)cc1,106,94% (inactive),106% (inactive),75.4% (inactive),85.5% (inactive),4% (inactive),81.5,85.5,-4.93% (inactive),0% (inactive)
CCOC(=O)CSc1nnc(-c2cccnc2)n1Cc1ccccc1,91.5,108% (inactive),91.5% (inactive),106% (inactive),96.4% (inactive),0.125% (inactive),96.2,96.4,1.45% (inactive),-12.3% (inactive)
COc1ccc(N2CCN(c3nc4c(c(=O)[nH]c(=O)n4C)n3CCCc3ccccc3)CC2)cc1,120,102% (inactive),120% (inactive),94% (inactive),84.9% (inactive),-2.09% (inactive),87,84.9,-6.8% (inactive),0.48% (inactive)
CCCCc1noc2c1/C(=N\O)CC(c1ccccc1)C2 (stereo not given),86,82.5% (inactive),86% (inactive),108% (inactive),90.5% (inactive),-0.815% (inactive),91.3,90.5,3.11% (inactive),-3.77% (inactive)
CCn1cc(S(=O)(=O)CC(=O)Nc2ccc(OC)cc2)c2ccccc21,104,88% (inactive),104% (inactive),105% (inactive),91.8% (inactive),21.4% (inactive),70.4,91.8,-1.6% (inactive),0% (inactive)
O=C(CSCc1cnn(-c2ccccc2)c1-n1cccc1)NCC1CCCO1 (stereo not given),97.5,85% (inactive),97.5% (inactive),94.1% (inactive),93.7% (inactive),-10.7% (inactive),104,93.7,-4.59% (inactive),-2.7% (inactive)
Cc1ccc(CNC(=O)CSc2n[nH]c(N)n2)cc1,100,99.5% (inactive),100% (inactive),82.3% (inactive),96.6% (inactive),-1.86% (inactive),98.5,96.6,0.79% (inactive),5.9% (inactive)
COc1ccc(-c2nnc3ccc(SC(C(C)=O)C(C)=O)nn23)cc1OC,90,86.5% (inactive),90% (inactive),87.8% (inactive),82.9% (inactive),4.92% (inactive),78,82.9,-6.62% (inactive),6.17% (inactive)
CC(=O)Nc1c(Cl)n(C(C)=O)c2ccccc12,85,65% (inactive),85% (inactive),71.6% (inactive),84% (inactive),-6.37% (inactive),90.4,84,-7.57% (inactive),5.5% (inactive)
N#CCSc1nc2c(c(C3CC=CCC3)c1C#N)CCC2 (stereo not given),88.5,81.5% (inactive),88.5% (inactive),63.4% (inactive),100% (inactive),12.8% (inactive),87.2,100,-3.07% (inactive),-1.94% (inactive)
COC(=O)C1C(=O)c2c([nH]c(C(=O)OCCOC(C)C)c2C)CC1C (stereo not given),100,111% (inactive),100% (inactive),97.8% (inactive),99.5% (inactive),7.92% (inactive),91.6,99.5,-2.11% (inactive),-11.5% (inactive)
Cn1c(/C(C#N)=C/Nc2ccccn2)nc2ccccc21,75,106% (inactive),75% (inactive),110% (inactive),73.5% (inactive),-12.4% (inactive),85.9,73.5,4.47% (inactive),29.5% (inactive)

Structure (SMILES),viability [1] [%],Her2 level [2],viability [3],viability [4],viability [5],differential viability (reversal) ([6]; H69AR cells + 2 uM doxorubicin),"viability [6, 9] [%]","viability [6, 10] [%]",inhibition [7],inhibition [8]
CC(=O)c1cn(CC(=O)NCc2ccc3c(c2)OCO3)c2ccccc12,102,93% (inactive),102% (inactive),98.4% (inactive),99% (inactive),6.8% (inactive),92.2,99,-9.32% (inactive),3.65% (inactive)
CC(C)OC(=O)CSc1nnc(-c2ccc(C(C)(C)C)cc2)n1N,93,108% (inactive),93% (inactive),86.7% (inactive),88.4% (inactive),5.61% (inactive),82.8,88.4,-2.6% (inactive),-12.7% (inactive)
COc1ccccc1N1CC(C(=O)Nc2cccc(C(=O)O)c2)CC1=O (stereo not given),98,103% (inactive),98% (inactive),95.4% (inactive),94.1% (inactive),-5.46% (inactive),99.6,94.1,3.07% (inactive),-7.58% (inactive)
CNC(=O)CC(C(=O)O)c1ccc(OC(C)C)cc1 (stereo not given),105,85.5% (inactive),105% (inactive),92.3% (inactive),90% (inactive),4.31% (inactive),85.7,90,-5.07% (inactive),1.75% (inactive)
COCCN(C(=O)Cn1nnc2ccccc21)C(C(=O)NC1CCCC1)c1cc(OC)ccc1OC (stereo not given),86,106% (inactive),86% (inactive),101% (inactive),93.9% (inactive),-0.19% (inactive),94.1,93.9,-0.8% (inactive),-4.92% (inactive)
Cc1ccc(NC(=O)Nc2ccc3c(c2)N(C)C(=O)CS3)nc1,108,68.5% (inactive),108% (inactive),45.5% (inactive),88.3% (inactive),-8.16% (inactive),96.4,88.3,-3.73% (inactive),-0.33% (inactive)
CSc1nc(N2CCOCC2)c2ccccc2n1,110,100% (inactive),110% (inactive),93.7% (inactive),94.6% (inactive),7.67% (inactive),87,94.6,-2.27% (inactive),-7.87% (inactive)
CCN(CC)CCOc1cccc(C(C)C)c1,90.5,95.5% (inactive),90.5% (inactive),92.6% (inactive),109% (inactive),17.4% (inactive),91.8,109,3.25% (inactive),-1.64% (inactive)
CCCC(NC(=O)CNC(=O)C(C)(C)C)C(=O)O (stereo not drawn) (Piv-Gly-[ξNva]-OH),91,91.5% (inactive),91% (inactive),96.1% (inactive),97.5% (inactive),1.52% (inactive),96,97.5,-2% (inactive),-3.71% (inactive)
COc1ccc(N2CCN(C(=O)COc3ccc4ccccc4c3)CC2)cc1,77.5,86.5% (inactive),77.5% (inactive),84.8% (inactive),108% (inactive),17.1% (inactive),90.8,108,-6.35% (inactive),3.11% (inactive)
Cc1c(Cl)cnc(NC(=O)COC(=O)C(NC(=O)c2ccco2)C(C)C)c1Cl (stereo not given),86,85% (inactive),86% (inactive),92.4% (inactive),83.2% (inactive),10.7% (inactive),72.5,83.2,-1.89% (inactive),-4.76% (inactive)
CCOC(=O)Cc1csc(NC(=O)CN(C)S(=O)(=O)c2ccc3c(c2)CCC(=O)N3)n1,108,109% (inactive),108% (inactive),97.5% (inactive),100% (inactive),6.38% (inactive),93.7,100,-4% (inactive),0.82% (inactive)
CS(=O)(=O)c1ccc2nc(NC(=O)c3cccs3)sc2c1,99,74.5% (inactive),99% (inactive),64% (inactive),45% (active),-6.37% (inactive),51.4,45,-6.76% (inactive),2.95% (inactive)
COc1ccc2nc3oc(C(=O)NC4CCN(Cc5ccccc5)CC4)cc3cc2c1,76.5,89.5% (inactive),76.5% (inactive),57.5% (inactive),82.6% (inactive),1.69% (inactive),80.9,82.6,-2.76% (inactive),-14.8% (inactive)
Cc1ccc(SCCNS(=O)(=O)c2ccc(F)cc2)cc1,85,112% (inactive),85% (inactive),78.8% (inactive),105% (inactive),13.5% (inactive),91.1,105,-6.8% (inactive),-2.42% (inactive)
